C8 TRAIL sens: sensitizes caspase-8 expressing cells to TRAIL. NB7+C8 cells + TRAIL, ATPlite viability luminescence. inhibition (viability loss, TRAIL sensitization), % at 10 µM. hit rate 1% among 360,000;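 active means compounds causing at least 50% loss of cell viability in the single-dose screen, relative to plate controls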
FLuc stim CS: firefly luciferase counter-screen for stimulation assays. P08659. ATPlite luciferase biochemical, luminescence, 10 min; 0 = ATP-free wells, 1 = DMSO control. activation factor at 10 µM. 200,000 tested, under 10 active;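 active means luciferase activation factor, scaled between plate controls, of at least 2 with compound at 10 µM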
Target sequence (P08659 whole entry, looked up): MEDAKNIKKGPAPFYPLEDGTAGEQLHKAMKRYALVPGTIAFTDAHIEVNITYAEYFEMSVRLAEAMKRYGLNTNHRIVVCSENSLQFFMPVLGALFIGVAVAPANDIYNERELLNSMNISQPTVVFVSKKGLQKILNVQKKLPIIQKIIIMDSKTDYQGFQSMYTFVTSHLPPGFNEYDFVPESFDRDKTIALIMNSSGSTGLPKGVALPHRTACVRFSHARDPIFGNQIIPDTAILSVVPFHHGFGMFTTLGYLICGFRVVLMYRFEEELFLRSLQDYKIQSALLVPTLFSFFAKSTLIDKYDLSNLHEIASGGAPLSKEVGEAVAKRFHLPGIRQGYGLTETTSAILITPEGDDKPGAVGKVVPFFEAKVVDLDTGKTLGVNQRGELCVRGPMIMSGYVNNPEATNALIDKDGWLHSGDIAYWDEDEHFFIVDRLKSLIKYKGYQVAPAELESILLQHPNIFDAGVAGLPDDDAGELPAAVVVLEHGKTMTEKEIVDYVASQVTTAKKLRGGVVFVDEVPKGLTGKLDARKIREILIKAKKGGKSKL
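Assay system: Luciferase/luciferin detection reagent, cell-free biochemical luciferase assay / Read-out: luciferase activation / Benchmarks: No-ATP low control, compound-free enzyme-plus-ATP high control / Medium: PBS buffer for ATP / Detection: luminescence measurement of luciferase light output / Schedule: 10 min at ambient temperature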
FLuc inhib CS: counter-screen for luciferase assay inhibitors: firefly luciferase inhibition. P08659. ATPLite firefly luciferase biochemical luminescence, 10 min. inhibition, % at 10 µM. hit rate 1.5% among 200,000;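 active means inhibition above about 50% when tested at 10 µM, limit read from the data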
PPC-1+TRAIL kill: compounds killing PPC-1 cancer cells with TRAIL present (potentiator screen, no TRAIL-free arm); PPC-1 cells + TRAIL, ATPLite viability luminescence; cell killing (% activity), % at 4 µM or 5 µM; AID 1443; hit rate 0.41% among 220,000;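 active means cell killing above 50% in the first pass at 4 µM, then a duplicate retest at 5 µM averaging 50% or more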;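 further: plate controls were cells with TRAIL plus DMSO for no effect and medium-only wells lacking cells for full effect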
Numbers without * were called inactive; · = not tested or not shown. Hits are enriched below; roughly 1.6% of the tested compounds scored in any of these assays.

SMILES | C8 TRAIL sens | FLuc stim CS | FLuc inhib CS | PPC-1+TRAIL kill
Cc1cc(N2CCN(c3ccccc3)CC2)n2ncnc2n1 | -12.7 | 1.1 | -5.3 | 6.3
O=C(N/N=C/C(Cl)=C\c1ccccc1)c1cccs1 | 25.8 | · | · | 4.9
O=C(O/N=C/c1ccc2c(c1)OCO2)c1ccccc1Cl | · | 0.3 | 69.5* | 28.4
O=c1c2c(nc3cc(-c4ccc(Cl)cc4)[nH]n13)CCS2 | 50.8* | 0.4 | 59.8* | 41.0
CC(=O)Nc1cccc(NC(=O)c2cc3ccccc3o2)c1 | 41.3 | 0.4 | 64.3* | 48.1
COc1ccc(OC)c(NC(=O)Nc2nc(C(C)N)cs2)c1 (configuration not stated) | -9.2 | · | · | ·
CC1CN(N=Cc2ccc([N+](=O)[O-])o2)C(=N)O1 (configuration not stated) | 6.2 | · | · | ·
COCCNC(=O)c1ccc2c3n(nc2c1)-c1ccc(C)cc1CO3 | 30.2 | · | · | 43.0
CCOc1ccccc1CNC(=O)C1CCN(c2nnc(C)c3c(C)n(-c4ccc(C)cc4)nc23)CC1 | 70.6* | · | · | ·
Cc1ccc2nc(-c3ccc(NC(=O)Cc4cccs4)cc3)[nH]c2c1 | 17.7 | 0.9 | 10.9 | 6.7
O=C(/C=C/c1ccc2c(c1)OCO2)c1ccccn1 | 9.0 | · | · | -0.1
Cc1cccc(-c2nnc(-c3cccc4ccccc34)o2)c1 | 30.2 | · | · | ·
Cc1ccc2nc(-c3ccc(NS(=O)(=O)c4ccc(F)c(F)c4)cc3)sc2c1 | 30.9 | 0.5 | 54.7* | 20.1
N/C(=N\OC(=O)/C=C/c1ccccc1)c1ccccn1 | 10.5 | 0.2 | 82.2* | 12.1
CC(=O)Nc1ccc(S(=O)(=O)N2CCN(c3ccc([N+](=O)[O-])cc3)CC2)cc1 | 1.5 | · | · | ·
Cc1nc(SCCC(=O)O)c2cc(-c3ccccc3)sc2n1 | 62.6* | · | · | ·
O=c1[nH]c(CSc2ccccn2)nc2c1oc1ccccc12 | 30.1 | 0.4 | 60.9* | 30.9
O=C1/C(=C\c2ccc([N+](=O)[O-])cc2)CCc2ccccc21 | 78.1* | 0.2 | 80.9* | 40.8
Cc1onc(-c2c(F)cccc2Cl)c1C(=O)Nc1nc2ccccc2[nH]1 | 49.5* | 1 | 2.3 | -10.6
O=c1c2ccccc2cnn1-c1ccc2ccccc2c1 | 51.3* | 0.4 | 64.0* | 7.1
O=C(N/N=C/c1ccco1)c1cccc(N2CCCC2=O)c1 | 6.1 | 0.5 | 52.4* | -7.1
COc1ccc(C2C(C(=O)N3CCCCC3)c3ccccc3C(=O)N2C)cc1 (configuration not stated) | 43.2 | 1 | -4.3 | 1.3
N/C(Cc1ccc(Cl)cc1Cl)=N\OC(=O)c1ccccc1 | 1.0 | 1 | -4.8 | -1.3
Cc1cccc(/C(N)=N/OC(=O)Cc2ccccc2)c1 | 2.1 | 0.9 | 12.0 | 12.7
COc1ccc2nc(NC(=O)c3cc(C)oc3C)sc2c1 | 39.7 | 0.5 | 49.2 | 29.1
SMILES | C8 TRAIL sens | FLuc stim CS | FLuc inhib CS | PPC-1+TRAIL kill
CCN(CC)S(=O)(=O)c1cc(C(=O)Nc2ccccc2C(=O)O)ccc1OC | 22.0 | 0.4 | 59.3* | 21.3
O=C(/C=C/c1ccco1)Nc1scc(-c2ccccc2)c1C(=O)O | 54.3* | · | · | 48.0
O=C(NC1CCCCC1)c1ccc2[nH]c(=O)c(=O)[nH]c2c1 | 4.4 | · | · | ·
C(=N\Nc1nn2cnnc2c2ccccc12)/c1ccco1 | -0.6 | 0.9 | 11.9 | 35.2
O=C(Nc1cc(Cl)ccc1Cl)c1ccco1 | 3.0 | · | · | ·
Cc1oc(-c2nc3ccccc3n2C)cc1C(=O)c1ccccc1 | 79.7* | 0.1 | 90.0* | 18.7
Cc1cc(C(=O)Nc2sc3c(c2C#N)CCC(C)C3)no1 (configuration not stated) | 55.3* | 0.3 | 72.5* | 32.7
Cc1cc(C(=O)Nc2nc3ccc(Cl)cc3s2)nn1C | 24.3 | · | · | 10.6
CC(C)CC(NC(=O)OCc1ccccc1)C(=O)NC(Cc1ccccc1)C(=O)CCl (configuration not stated) | 90.4* | · | · | ·
COc1cc(OC)cc(C(=O)N=c2sc3ccccc3n2C)c1 | -1.5 | 0.8 | 18.2 | 5.7
COCCNC(=O)c1noc2c1CCc1cc(OC)ccc1-2 | 18.9 | 0.7 | 26.2 | 17.5
Cc1cc(/C=C2/NC(=O)N(c3ccccc3)C2=O)c(C)n1-c1cccnc1 | 11.7 | 0.6 | 44.8 | 4.4
COc1ccc(C2C(C(=O)N3CCOCC3)c3ccccc3C(=O)N2c2ccc(OC)cc2)cc1 (configuration not stated) | 1.9 | 1 | -1.0 | 7.0
CC(/C=N/NC(=O)c1cccs1)=C\c1ccccc1 | 58.4* | 0.2 | 75.7* | 20.6
C=CCN=c1scc(-c2ccc(F)cc2)n1/N=C/c1ccccn1 | 44.1 | 1 | -1.1 | 17.0
Cc1cc(N/C=C/C(=O)c2cccs2)ccc1F | 45.2 | 0.2 | 80.0* | 9.1
Nc1nc(Sc2ccc([N+](=O)[O-])c3nonc23)c2[nH]cnc2n1 | 75.2* | · | · | ·
Cc1cccc(C)c1NS(=O)(=O)c1ccc(OCCNS(C)(=O)=O)cc1 | 1.4 | 0.2 | 81.2* | 8.4
CCc1nnc(NC(=O)c2ccc(Cl)nc2)s1 | 23.0 | 0.5 | 53.1* | 26.8
